Broadly, the pKi is −log10 of the Ki, conventionally taken in molar units. Read a high pKi as a small Ki.

This is an account of results in ChEMBL document CHEMBL1128727, “Characterization of a class of peptide boronates with neutral P1 side chains as highly selective inhibitors of thrombin” (J Med Chem, 1995).

One assay deals with Coagulation factor X (Homo sapiens, UniProt P00742). Kind of assay: Binding affinity against Coagulation factor X. Summed up: (§1)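 Chromogenic pNA assays used human plasma factor Xa with S-2222, human plasmin with S-2251, human kidney urokinase with S-2444, and human plasma activated protein C with S-2366. Rates were read over 2 min at 25 °C. A 2 h enzyme–inhibitor preincubation tested for slow binding. For non-slow binders, Ki came from Lineweaver–Burk plots at five substrate levels over a 10-fold range around Km, using at least five points in duplicate.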

For the next assay, the target named is Chymotrypsinogen A (Bos taurus, UniProt P00766). The assay can be described thus: Binding affinity against Chymotrypsin. Summed up:
(§2)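 Enzymes: bovine pancreatic α-chymotrypsin with S-2586 (MeO-Suc-Arg-Pro-Tyr-pNA), human plasma kallikrein with S-2288, porcine pancreatic elastase with Suc-Ala-Ala-Ala-pNA, and bovine pancreatic trypsin. Initial velocity was read at 25 °C over 2 min. A 2 h preincubation was used to screen for slow binding. For competitive inhibitors, Ki came from Lineweaver–Burk plots at five substrate concentrations spanning 10-fold around Km, using at least five points in duplicate.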

A short description of assay [1]: Concentration of inhibitor required to produce a 2-fold prolongation in activated partial Thromboplastin time (APTT) in human plasma. Format: functional. Summed up: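 Pooled citrated normal human plasma, APTT reagent and inhibitor were incubated for 5 min at 37 °C. Clotting was started with CaCl2 from a 25 mM aqueous solution and timed on a coagulometer. The inhibitor concentration that doubled the APTT was determined in duplicate.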

Another assay deals with Plasminogen (Homo sapiens, UniProt P00747). The assay can be described thus: Binding affinity against plasmin. Summed up: as §1
Assay [2] can be described thus: Binding affinity against protein Ca. Summed up: as §1
Another assay addresses T1, Serine protease 1 (Bos taurus, UniProt P00760).
T1 sequence (P00760 whole entry): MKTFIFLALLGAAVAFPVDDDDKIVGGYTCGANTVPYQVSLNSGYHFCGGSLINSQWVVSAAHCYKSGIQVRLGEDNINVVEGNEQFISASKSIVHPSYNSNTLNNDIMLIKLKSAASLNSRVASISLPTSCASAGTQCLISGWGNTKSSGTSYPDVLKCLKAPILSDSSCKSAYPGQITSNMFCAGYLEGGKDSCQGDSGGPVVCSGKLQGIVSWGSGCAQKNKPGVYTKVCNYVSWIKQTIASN
Kind of assay: Binding affinity against Trypsin. Summed up:
as §2

Assay [3] deals with Urokinase-type plasminogen activator (Homo sapiens, UniProt P00749). Kind of assay: Binding affinity against Urokinase plasminogen activator. The gist of the method:
as §1

Assay [4] has as its target T2, Prothrombin (Homo sapiens, UniProt P00734). Kind of assay: Binding affinity against gamma thrombin. Summed up:
(§3)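 Human α-thrombin or human γ-thrombin was assayed with S-2238 (H-D-Phe-Pip-Arg-pNA), with velocity measured over 2 min at 25 °C. A 2 h preincubation screened for slow binding. For competitive inhibitors, Ki came from Lineweaver–Burk plots at five substrate concentrations over 10-fold around Km; slow binders were fitted to the slow-binding rate equations. At least five points were run in duplicate.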

Assay [5] has as its target T2, Prothrombin. The assay can be described thus: Binding affinity against thrombin. The gist of the method: as §3
The target of assay [6] is T2, Prothrombin. The assay can be described thus: Binding affinity against alpha thrombin. Summed up:
as §3

The target of assay [7] is Plasma kallikrein (Homo sapiens) (UniProt P03952). Kind of assay: Binding affinity against plasma kallikrein.
The target in assay [8] is T2, Prothrombin. The assay can be described thus: Concentration of inhibitor required to produce a 2-fold prolongation in Thrombin time (TT). The gist of the method:
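Pooled citrated normal human plasma was incubated with inhibitor for 1 min at 37 °C; the inhibitor was serially diluted in buffer from a DMSO stock. Human α-thrombin was then added from a 5 units/mL solution in 50 mM sodium phosphate, 0.1% PEG, pH 7.4. Clotting was timed on a coagulometer, and the concentration that doubled the thrombin time was determined in duplicate.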

The structures appear in SMILES notation. pKi: −log10 of the molar value.

Sequence of Coagulation factor X (P00742 41-179 limits assumed): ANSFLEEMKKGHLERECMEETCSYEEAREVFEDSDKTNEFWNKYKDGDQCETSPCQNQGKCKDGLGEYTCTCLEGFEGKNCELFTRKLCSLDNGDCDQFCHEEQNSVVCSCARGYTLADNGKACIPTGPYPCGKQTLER
Sequence of Coagulation factor X (P00742 235-488 limits assumed): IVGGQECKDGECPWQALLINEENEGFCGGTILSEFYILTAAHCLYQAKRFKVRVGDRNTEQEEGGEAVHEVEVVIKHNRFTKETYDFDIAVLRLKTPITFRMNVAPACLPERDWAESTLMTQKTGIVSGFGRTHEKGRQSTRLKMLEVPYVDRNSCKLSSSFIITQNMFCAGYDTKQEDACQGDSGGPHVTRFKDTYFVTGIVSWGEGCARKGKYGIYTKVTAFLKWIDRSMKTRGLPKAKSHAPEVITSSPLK
Sequence of Plasma kallikrein (Homo sapiens) (P03952 whole entry, looked up): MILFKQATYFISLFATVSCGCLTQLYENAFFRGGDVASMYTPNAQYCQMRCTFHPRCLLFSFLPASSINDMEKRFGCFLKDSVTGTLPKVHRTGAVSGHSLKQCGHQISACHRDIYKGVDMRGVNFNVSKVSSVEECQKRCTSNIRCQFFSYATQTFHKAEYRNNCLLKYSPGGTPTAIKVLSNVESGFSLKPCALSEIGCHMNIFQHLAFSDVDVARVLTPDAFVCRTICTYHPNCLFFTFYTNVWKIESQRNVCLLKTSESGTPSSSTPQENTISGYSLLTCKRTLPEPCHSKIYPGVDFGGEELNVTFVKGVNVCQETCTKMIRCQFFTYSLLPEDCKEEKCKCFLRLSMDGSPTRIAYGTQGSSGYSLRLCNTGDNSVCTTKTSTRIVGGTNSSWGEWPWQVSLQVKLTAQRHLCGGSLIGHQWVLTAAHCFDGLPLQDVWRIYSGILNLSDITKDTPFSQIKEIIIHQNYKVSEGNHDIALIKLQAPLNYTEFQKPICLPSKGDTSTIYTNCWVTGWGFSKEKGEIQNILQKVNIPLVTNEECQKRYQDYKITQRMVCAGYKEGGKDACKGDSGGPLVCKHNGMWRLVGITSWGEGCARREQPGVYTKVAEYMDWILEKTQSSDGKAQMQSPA
Sequence of Plasminogen (P00747 97-580 limits assumed): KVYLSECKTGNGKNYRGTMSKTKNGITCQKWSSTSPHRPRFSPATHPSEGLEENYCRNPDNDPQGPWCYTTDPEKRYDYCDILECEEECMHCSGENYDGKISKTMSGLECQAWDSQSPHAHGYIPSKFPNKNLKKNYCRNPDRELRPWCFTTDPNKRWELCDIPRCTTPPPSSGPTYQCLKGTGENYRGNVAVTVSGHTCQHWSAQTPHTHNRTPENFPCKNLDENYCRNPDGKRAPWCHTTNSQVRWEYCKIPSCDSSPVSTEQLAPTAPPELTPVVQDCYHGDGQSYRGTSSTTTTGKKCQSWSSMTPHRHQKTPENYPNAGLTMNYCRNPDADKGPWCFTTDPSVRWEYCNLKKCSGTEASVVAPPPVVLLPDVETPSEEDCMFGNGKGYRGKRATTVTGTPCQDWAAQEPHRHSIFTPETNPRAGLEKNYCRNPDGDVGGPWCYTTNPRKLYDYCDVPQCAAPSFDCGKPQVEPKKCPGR
Sequence of Plasminogen (P00747 581-810 limits assumed): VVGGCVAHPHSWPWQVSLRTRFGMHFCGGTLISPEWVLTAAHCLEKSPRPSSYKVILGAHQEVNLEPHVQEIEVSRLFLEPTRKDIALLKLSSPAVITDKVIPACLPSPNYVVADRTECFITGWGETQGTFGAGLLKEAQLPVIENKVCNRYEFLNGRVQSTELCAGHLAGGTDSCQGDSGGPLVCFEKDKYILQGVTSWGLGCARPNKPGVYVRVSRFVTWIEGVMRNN

Turning to `CCCCCC(NC(=O)[C@@H]1CCCN1C(=O)[C@H](Cc1ccccc1)NC(=O)OCc1ccccc1)B1O[C@@H]2CC3CC(C3(C)C)[C@]2(C)O1` (stereo in doubt; 3) [listing 1 of 2 here], the pKi at Coagulation factor X is 6.24; at Chymotrypsinogen A it was 6.94; at Plasminogen, 5.54; in assay [2], 5.80; on Serine protease 1 it was 6.49; in [3], 4.64. The negative-log Ki (pKi) at Prothrombin [4] was 7.72; at Prothrombin [5], 7.72; on Prothrombin [6], 7.72; in assay [7], 3.92. For the same molecule, the APTT in assay [1] turned out to be 2.3 µM.
For `COCCC[C@@H](NC(=O)[C@@H]1CCCN1C(=O)[C@@H](Cc1ccccc1)NC(=O)OCc1ccccc1)B1O[C@@H]2CC3CC(C3(C)C)[C@]2(C)O1` (stereo in doubt; 9a) [listing 1 of 2 here], the pKi is 5.51 on Coagulation factor X; 5.92 at Chymotrypsinogen A; 5.11 on Plasminogen; 5.68 in [2]; 6.17 on Serine protease 1; 4.09 in assay [3]. The pKi on Prothrombin [4] was 7.55; on Prothrombin [5], 8.15; at Prothrombin [6], 8.15; in assay [7] it was 5.21. This molecule yielded an APTT in assay [1] of 3.4 µM.
Turning to `CC1(C)C2CC1[C@]1(C)OB(C(CCCBr)NC(=O)[C@@H]3CCCN3C(=O)[C@H](Cc3ccccc3)NC(=O)OCc3ccccc3)O[C@@H]1C2` (stereo in doubt; 14), the pKi on Prothrombin [5] was 6.89.
Take `COCCC[C@@H](NC(=O)[C@@H]1CCCN1C(=O)[C@@H](Cc1ccccc1)NC(=O)OCc1ccccc1)B1O[C@@H]2CC3CC(C3(C)C)[C@]2(C)O1` (stereo in doubt; 9b): at Prothrombin [5], the pKi is 8.15.
On to `CCC(C)(C)C(NC(=O)[C@@H]1CCCN1C(=O)[C@H](Cc1ccc2ccccc2c1)NC(=O)OCc1ccccc1)B1O[C@@H]2CC3CC(C3(C)C)[C@]2(C)O1` (stereo partly drawn), for which the pKi at Coagulation factor X is 4.64; at Chymotrypsinogen A, 5.84; at Plasminogen, 4.89; in assay [2], 4.49; on Serine protease 1 it was 5.62; in assay [3], 3.85. The figures for the pKi (at Prothrombin [4]; at Prothrombin [6]; in assay [7]) were 6.85, 7.09 and 3.43, respectively. Moreover, the APTT in assay [1] was 110 µM. Besides, the TT on Prothrombin [8] was determined as 16 µM.
In turn, `CC1(C)C2CC1[C@]1(C)OB(C(CCC3OCCO3)NC(=O)[C@@H]3CCCN3C(=O)[C@H](Cc3ccccc3)NC(=O)OCc3ccccc3)O[C@@H]1C2` (stereo partly drawn) registered an APTT in [1] of 18 µM. The same molecule gave a TT at Prothrombin [8] of 3.4 µM. At Prothrombin [5], the pKi is 7.60.
For `COCCC[C@@H](NC(=O)[C@@H]1CCCN1C(=O)[C@@H](Cc1ccccc1)NC(=O)OCc1ccccc1)B1O[C@@H]2CC3CC(C3(C)C)[C@]2(C)O1` (stereo in doubt; 10), on Prothrombin [5], the pKi was 8.15.
`CCCCCCCCC(NC(=O)[C@@H]1CCCN1C(=O)[C@H](Cc1ccccc1)NC(=O)OCc1ccccc1)B1O[C@@H]2CC3CC(C3(C)C)[C@]2(C)O1` (stereo partly drawn) showed an APTT in assay [1] greater than 50 µM. This molecule also gave a TT at Prothrombin [8] of 3.9 µM. The same molecule gave a negative-log Ki (pKi) at Prothrombin [5] of 7.37.
Regarding `CCC(C)(C)C(NC(=O)[C@@H]1CCCN1C(=O)[C@H](Cc1ccccc1)NC(=O)OCc1ccccc1)B1O[C@@H]2CC3CC(C3(C)C)[C@]2(C)O1` (stereo partly drawn), the pKi at Coagulation factor X is 5.59; at Chymotrypsinogen A, 6.82; on Plasminogen, 5.26; in [2], 5.38; at Serine protease 1, 6.57; in assay [3] it was 4.82. Moreover, the pKi at Prothrombin [4] was 7.62; on Prothrombin [5], 8.15; on Prothrombin [6] it was 8.15; in assay [7], 5.02. Further, the APTT in assay [1] is 4 µM. In addition, the TT at Prothrombin [8] amounted to 1.1 µM.
Molecule `COCCC[C@@H](NC(=O)[C@@H]1CCCN1C(=O)[C@@H](Cc1ccccc1)NC(=O)OCc1ccccc1)B1O[C@@H]2CC3CC(C3(C)C)[C@]2(C)O1` (stereo in doubt; 11) had a pKi at Prothrombin [5] of 6.92.
`CC1(C)C2CC1[C@]1(C)OB(C(CCCl)NC(=O)[C@@H]3CCCN3C(=O)[C@H](Cc3ccccc3)NC(=O)OCc3ccccc3)O[C@@H]1C2` (stereo partly drawn): the pKi at Prothrombin [5] was 7.54.
In the case of `COCCCC(NC(=O)[C@@H]1CCCN1C(=O)[C@@H](NC(=O)OCc1ccccc1)C(c1ccccc1)c1ccccc1)B1O[C@@H]2CC3CC(C3(C)C)[C@]2(C)O1` (stereo partly drawn), the pKi on Coagulation factor X was 5.14; at Chymotrypsinogen A, 5.53; at Plasminogen, 4.92; in [2], 5.62; at Serine protease 1 it was 7.27; in assay [3], 4.48. The negative logarithm of the Ki (pKi) at Prothrombin [4] was 8.40; on Prothrombin [5], 8.52; on Prothrombin [6], 8.70; in [7], 4.47. In assay [1], this molecule registered an APTT of 20 µM. In addition, the TT on Prothrombin [8] worked out at 0.63 µM.
`COCCCC(NC(=O)[C@@H]1CCCN1C(=O)[C@H](Cc1ccccc1)NC(=O)OCc1ccccc1)B1O[C@@H]2CC3CC(C3(C)C)[C@]2(C)O1` (stereo partly drawn) showed a pKi on Prothrombin [5] of 4.96.
In the case of `CCC(NC(=O)[C@@H]1CCCN1C(=O)[C@H](Cc1ccccc1)NC(=O)OCc1ccccc1)B1O[C@@H]2CC3CC(C3(C)C)[C@]2(C)O1` (stereo partly drawn), the pKi at Prothrombin [5] was 6.00.
On to `CC1(C)C2CC1[C@]1(C)OB(C(Cc3ccccc3)NC(=O)[C@@H]3CCCN3C(=O)[C@H](Cc3ccccc3)NC(=O)OCc3ccccc3)O[C@@H]1C2` (stereo partly drawn), for which the pKi on Coagulation factor X is 5.92; on Chymotrypsinogen A it was 7.96; on Plasminogen, 5.35; in assay [2], less than 5.37; on Serine protease 1, 6.82; in assay [3] it was less than 5.37. Also, the pKi at Prothrombin [4] is 7.96; on Prothrombin [5] it was 7.74; on Prothrombin [6], 7.74; in assay [7] it was less than 5.37. Besides, in assay [1], the APTT was found to be 2.5 µM. This molecule also had a TT on Prothrombin [8] of 0.53 µM.
On Prothrombin [5], `CC(C)C(NC(=O)[C@@H]1CCCN1C(=O)[C@@H](NC(=O)OCc1ccccc1)C(c1ccccc1)c1ccccc1)B1O[C@@H]2CC3CC(C3(C)C)[C@]2(C)O1` (stereo partly drawn) had a pKi of 7.72.
As to `CC1(C)C2CC1[C@]1(C)OB(C(Cc3ccccc3)NC(=O)[C@@H]3CCCN3C(=O)[C@@H](NC(=O)OCc3ccccc3)C(c3ccccc3)c3ccccc3)O[C@@H]1C2` (stereo partly drawn), the negative-log Ki (pKi) on Coagulation factor X was 5.37; at Chymotrypsinogen A it was 7.68; on Plasminogen, 5.52; in [2], less than 5.32; at Serine protease 1 it was 6.36; in [3] it was less than 4.32. Further, the pKi is 7.23 on Prothrombin [4], 6.89 on Prothrombin [5], 6.89 at Prothrombin [6] and 5.02 in [7]. In [1], this molecule came in with an APTT greater than 50 µM. This molecule gave a TT on Prothrombin [8] of 5.2 µM.
Turning to `CC1(C)C2CC1[C@]1(C)OB(C(CCCBr)NC(=O)[C@@H]3CCCN3C(=O)[C@H](Cc3ccccc3)NC(=O)OCc3ccccc3)O[C@@H]1C2` (stereo in doubt; 13), the pKi at Prothrombin [5] is 4.82.
On Prothrombin [5], `Cc1ccc(CCC(NC(=O)[C@@H]2CCCN2C(=O)[C@H](Cc2ccccc2)NC(=O)OCc2ccccc2)B2O[C@@H]3CC4CC(C4(C)C)[C@]3(C)O2)cc1` (stereo partly drawn) had a pKi of 7.70.
As to `COCCC[C@@H](NC(=O)[C@@H]1CCCN1C(=O)[C@@H](Cc1ccccc1)NC(=O)OCc1ccccc1)B1O[C@@H]2CC3CC(C3(C)C)[C@]2(C)O1` (stereo in doubt; 9a) [listing 2 of 2 here], the TT on Prothrombin [8] was determined as 2.8 µM.
For the molecule `CCCCCC(NC(=O)[C@@H]1CCCN1C(=O)[C@H](Cc1ccccc1)NC(=O)OCc1ccccc1)B1O[C@@H]2CC3CC(C3(C)C)[C@]2(C)O1` (stereo in doubt; 2), the pKi at Prothrombin [5] is 7.59.
Same read-out and setting: as for `CCCCCC(NC(=O)[C@@H]1CCCN1C(=O)[C@H](Cc1ccccc1)NC(=O)OCc1ccccc1)B1O[C@@H]2CC3CC(C3(C)C)[C@]2(C)O1` (stereo in doubt; 21), the figure is 7.00.
`CCCCCC(NC(=O)[C@@H]1CCCN1C(=O)[C@H](Cc1ccccc1)NC(=O)OCc1ccccc1)B1O[C@@H]2CC3CC(C3(C)C)[C@]2(C)O1` (stereo in doubt; 3) [listing 2 of 2 here] gave a TT at Prothrombin [8] of 0.54 µM.
The molecule `CC1(C)C2CC1[C@]1(C)OB(C(CCCBr)NC(=O)[C@@H]3CCCN3C(=O)[C@H](Cc3ccccc3)NC(=O)OCc3ccccc3)O[C@@H]1C2` (stereo in doubt; 12) gave a pKi at Prothrombin [5] of 8.15.
In the case of `COCCC(NC(=O)[C@@H]1CCCN1C(=O)[C@H](Cc1ccccc1)NC(=O)OCc1ccccc1)B1O[C@@H]2CC3CC(C3(C)C)[C@]2(C)O1` (stereo partly drawn), the pKi at Prothrombin [5] is 7.68.
